Laboratory results taken from ChEMBL document CHEMBL5329156, “Discovery and development of novel substituted monohydrazides as potent antifungal agents” (RSC Med Chem, 2023).
In brackets after ≈: the same amount, converted by molar mass.

Columns and labels:
Type in all cases: functional
[1] = test system: Pichia kudriavzevii; test: Antifungal activity against Pichia kudriavzevii ATCC 6258 assessed as fungal growth inhibition by double dilution method
In short: (§1)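 Broth microdilution after CLSI M27-A3/M38-A2 with minor changes. Single colony grown overnight in YPD at 35 °C, 200 rpm. Compound final range 0.06-31.3 µg/mL; incubated 48 h at 35 °C.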

[2] = test system: [Candida] auris; test: Antifungal activity against Candida auris AR Bank # 0384 assessed as fungal growth inhibition by double dilution method; conditions: Candidozyma auris; in short: as §1
[3] = test system: Candida albicans; test: Antifungal activity against itraconazole/fluconazole susceptible Candida albicans ATCC MYA-2310 assessed as fungal growth inhibition by double dilution method
In short: (§2)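 Broth microdilution after CLSI M27-A3/M38-A2 with minor modifications. A single colony was grown overnight in YPD at 35 °C with shaking at 200 rpm. Cells were mixed 1:1 with compound (final 0.06-31.3 µg/mL, from DMSO stocks) and incubated 48 h at 35 °C.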

[4] = test system: Aspergillus flavus; test: Antifungal activity against Aspergillus flavus ATCC MYA-3631 assessed as fungal growth inhibition by double dilution method
[5] = test system: Aspergillus fumigatus; test: Antifungal activity against Aspergillus fumigatus NRRL 6113 assessed as fungal growth inhibition by double dilution method
[6] = test system: Candida albicans; test: Antifungal activity against Candida albicans ATCC 10231 assessed as fungal growth inhibition by double dilution method; in short: as §1
[7] = test system: Cryptococcus neoformans; test: Antifungal activity against Cryptococcus neoformans ATCC MYA-895 assessed as fungal growth inhibition by double dilution method; in short: as §1
[8] = test system: [Candida] auris; test: Antifungal activity against Candida auris AR Bank # 0390 assessed as fungal growth inhibition by double dilution method; conditions: Candidozyma auris; in short: as §1
[9] = test system: Candida albicans; test: Antifungal activity against itraconazole/fluconazole resistant Candida albicans ATCC MYA-1237 assessed as fungal growth inhibition by double dilution method; in short: as §2
[10] = test system: Candida albicans; test: Antifungal activity against itraconazole/fluconazole susceptible Candida albicans ATCC MYA-2876 assessed as fungal growth inhibition by double dilution method; in short: as §2
[11] = test system: Aspergillus nidulans; test: Antifungal activity against Aspergillus nidulans ATCC 38163 assessed as fungal growth inhibition by double dilution method
[12] = test system: Nakaseomyces glabratus; test: Antifungal activity against Candida glabrata ATCC 22019 assessed as fungal growth inhibition by double dilution method; in short: as §1
[13] = test system: Aspergillus fumigatus; test: Antifungal activity against Aspergillus fumigatus NRRL 5109 assessed as fungal growth inhibition by double dilution method
[14] = test system: Candida albicans; test: Antifungal activity against itraconazole/fluconazole resistant Candida albicans ATCC 90819 assessed as fungal growth inhibition by double dilution method; in short: as §2
[15] = test system: Nakaseomyces glabratus; test: Antifungal activity against Candida glabrata ATCC 2001 assessed as fungal growth inhibition by double dilution method; in short: as §1
[16] = test system: Candida albicans; test: Antifungal activity against Candida albicans ATCC 64124 assessed as fungal growth inhibition by double dilution method; in short: as §2
[17] = test system: Candida albicans; test: Antifungal activity against itraconazole/fluconazole resistant Candida albicans ATCC MYA-1003 assessed as fungal growth inhibition by double dilution method; in short: as §2
[18] = test system: Aspergillus fumigatus; test: Antifungal activity against Aspergillus fumigatus NRRL 163 assessed as fungal growth inhibition by double dilution method
[19] = test system: Aspergillus terreus; test: Antifungal activity against Aspergillus terreus ATCC MYA-3633 assessed as fungal growth inhibition by double dilution method

SMILES | MIC [1] [mg/L] | MIC [2] [mg/L] | MIC [3] [mg/L] | MIC [4] [mg/L] | MIC [5] [mg/L] | MIC [6] [mg/L] | MIC [7] [mg/L] | MIC [8] [mg/L] | MIC [9] [mg/L] | MIC [10] [mg/L] | MIC [11] [mg/L] | MIC [12] [mg/L] | MIC [13] [mg/L] | MIC [14] [mg/L] | MIC [15] [mg/L] | MIC [16] [mg/L] | MIC [17] [mg/L] | MIC [18] [mg/L] | MIC [19] [mg/L]
O=C(NNc1cccc(F)c1)c1nc(F)ccc1F | 0.49 (≈ 1.83 µM) | 1.95 (≈ 7.3 µM) | 1.95 (≈ 7.3 µM) | > 31.3 | > 31.3 | 0.98 (≈ 3.67 µM) | ≤ 0.06 | 1.95 (≈ 7.3 µM) | 1.95 (≈ 7.3 µM) | 1.95 (≈ 7.3 µM) | 1.95 (≈ 7.3 µM) | 7.8 (≈ 29.2 µM) | > 31.3 | 3.9 (≈ 14.6 µM) | 15.6 (≈ 58.4 µM) | 0.98 (≈ 3.67 µM) | 0.98 (≈ 3.67 µM) | > 31.3 | 3.9 (≈ 14.6 µM)
O=C(NNc1ccc(F)cc1)c1ncc(F)cc1F | 0.49 (≈ 1.83 µM) | 1.95 (≈ 7.3 µM) | 3.9 (≈ 14.6 µM) | 7.8 (≈ 29.2 µM) | > 31.3 | 0.98 (≈ 3.67 µM) | 0.49 (≈ 1.83 µM) | 0.98 (≈ 3.67 µM) | 1.95 (≈ 7.3 µM) | 1.95 (≈ 7.3 µM) | 0.49 (≈ 1.83 µM) | 3.9 (≈ 14.6 µM) | > 31.3 | 1.95 (≈ 7.3 µM) | 15.6 (≈ 58.4 µM) | 1.95 (≈ 7.3 µM) | 0.98 (≈ 3.67 µM) | > 31.3 | 3.9 (≈ 14.6 µM)
COc1ccc(NNC(=O)c2nc(F)ccc2F)cc1 | 0.98 (≈ 3.51 µM) | 3.9 (≈ 14 µM) | 1.95 (≈ 6.98 µM) | > 31.3 | 31.3 (≈ 112 µM) | 1.95 (≈ 6.98 µM) | 0.98 (≈ 3.51 µM) | 0.98 (≈ 3.51 µM) | 0.98 (≈ 3.51 µM) | 1.95 (≈ 6.98 µM) | 1.95 (≈ 6.98 µM) | 7.8 (≈ 27.9 µM) | 15.6 (≈ 55.9 µM) | 1.95 (≈ 6.98 µM) | 7.8 (≈ 27.9 µM) | 1.95 (≈ 6.98 µM) | 0.98 (≈ 3.51 µM) | 31.3 (≈ 112 µM) | 31.3 (≈ 112 µM)
O=C(NNc1ccc(F)cc1)c1ccc(F)cc1F | 1.95 (≈ 7.32 µM) | 1.95 (≈ 7.32 µM) | 3.9 (≈ 14.6 µM) | > 31.3 | > 31.3 | 0.49 (≈ 1.84 µM) | 0.49 (≈ 1.84 µM) | 1.95 (≈ 7.32 µM) | 1.95 (≈ 7.32 µM) | 7.8 (≈ 29.3 µM) | 3.9 (≈ 14.6 µM) | 15.6 (≈ 58.6 µM) | > 31.3 | 1.95 (≈ 7.32 µM) | 7.8 (≈ 29.3 µM) | 7.8 (≈ 29.3 µM) | 1.95 (≈ 7.32 µM) | > 31.3 | 3.9 (≈ 14.6 µM)
O=C(NNc1cccc(F)c1)c1ncc(F)cc1F | 0.24 (≈ 0.898 µM) | 1.95 (≈ 7.3 µM) | 1.95 (≈ 7.3 µM) | > 31.3 | > 31.3 | 0.24 (≈ 0.898 µM) | ≤ 0.06 | 1.95 (≈ 7.3 µM) | 3.9 (≈ 14.6 µM) | 1.95 (≈ 7.3 µM) | 0.98 (≈ 3.67 µM) | 1.95 (≈ 7.3 µM) | > 31.3 | 3.9 (≈ 14.6 µM) | 31.3 (≈ 117 µM) | 0.98 (≈ 3.67 µM) | 1.95 (≈ 7.3 µM) | > 31.3 | 3.9 (≈ 14.6 µM)
O=C(NNc1cccc(F)c1)c1ccc(F)cn1 | 0.24 (≈ 0.963 µM) | 1.95 (≈ 7.82 µM) | 3.9 (≈ 15.6 µM) | 7.8 (≈ 31.3 µM) | > 31.3 | 0.49 (≈ 1.97 µM) | ≤ 0.06 | 1.95 (≈ 7.82 µM) | 3.9 (≈ 15.6 µM) | 3.9 (≈ 15.6 µM) | 0.98 (≈ 3.93 µM) | 1.95 (≈ 7.82 µM) | > 31.3 | 3.9 (≈ 15.6 µM) | 31.3 (≈ 126 µM) | 0.49 (≈ 1.97 µM) | 1.95 (≈ 7.82 µM) | > 31.3 | 1.95 (≈ 7.82 µM)
COc1ccc(NNC(=O)c2cccc(F)n2)cc1 | 0.49 (≈ 1.88 µM) | 1.95 (≈ 7.46 µM) | 0.98 (≈ 3.75 µM) | > 31.3 | 15.6 (≈ 59.7 µM) | 0.24 (≈ 0.919 µM) | 0.24 (≈ 0.919 µM) | 1.95 (≈ 7.46 µM) | 0.98 (≈ 3.75 µM) | 0.98 (≈ 3.75 µM) | 1.95 (≈ 7.46 µM) | 7.8 (≈ 29.9 µM) | > 31.3 | 1.95 (≈ 7.46 µM) | 0.98 (≈ 3.75 µM) | 1.95 (≈ 7.46 µM) | 0.98 (≈ 3.75 µM) | > 31.3 | 15.6 (≈ 59.7 µM)
